According to paper PMC4213839 (Journal of Ginseng Research, 2014):

Type: in vivo, Sprague–Dawley rats
How it was run: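 Male Sprague–Dawley rats (210–240 g) were fed a control diet or control diet plus 2.5, 5 or 10% test fiber for 2 wk, then dosed orally with test material at 200 or 2,000 mg/kg (n = 5 per group). Tail-vein blood was drawn at 0–24 h. Plasma was spun at 4,000 × g and deproteinized with acetonitrile. LC-MS/MS used MRM with an amlodipine internal standard. Cmax and Tmax were read from the profiles.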

[1] = 10% NUTRIOSE in the diet, ginseng extract-treated rats

## CC(C)=CCC[C@](C)(O[C@@H]1O[C@H](CO)[C@@H](O)[C@H](O)[C@H]1O)[C@H]1CC[C@]2(C)[C@@H]1[C@H](O)C[C@@H]1[C@@]3(C)CC[C@H](O[C@@H]4O[C@H](CO)[C@@H](O)[C@H](O)[C@H]4O[C@@H]4O[C@H](CO)[C@@H](O)[C@H](O)[C@H]4O)C(C)(C)[C@@H]3CC[C@]12C [ginsenoside Rd]
[1]
  fold increase of AUC of ginsenoside Rd by NUTRIOSE: 1.34 fold
  fold increase of Cmax of ginsenoside Rd by NUTRIOSE: 1.34 fold
Ginsenoside Rb1-treated rats
  time after administration at which ginsenoside Rd was detected in blood: 8 h
Same oral dosage of ginsenoside Rb1 and ginseng extract
  AUC of ginsenoside Rd, fold higher in ginseng extract-treated than in ginsenoside Rb1-treated rats: 13.5 fold
